Source: ChEMBL document CHEMBL3259701, “Siderophore receptor-mediated uptake of lactivicin analogues in gram-negative bacteria” (J Med Chem, 2014)
In brackets after ≈: the same amount, converted by molar mass.

How the values were obtained:
Pseudomonas aeruginosa [1] = test: Ratio of MIC for Pseudomonas aeruginosa PAO1 harboring siderophore receptor piuA and pfeA double mutant to MIC for wild type Pseudomonas aeruginosa PAO1 in medium containing aztreonam and low-Fe by CLSI broth microdilution method; assay type: functional
Pseudomonas aeruginosa [2] = test: Antibacterial activity against Pseudomonas aeruginosa PAO1 by CLSI broth microdilution method; assay type: functional
[3] = molecular target: Penicillin-binding protein 1A (Pseudomonas aeruginosa PAO1, UniProt Q07806); test: Displacement of fluorescent Bocillin FL from N-terminal His tagged Pseudomonas aeruginosa PAO1 PBP1a (residues 36 to 822) expressed in Escherichia coli BL21 (Gold cells)
Sequence of Penicillin-binding protein 1A (Q07806 whole entry, the tested form may be a part): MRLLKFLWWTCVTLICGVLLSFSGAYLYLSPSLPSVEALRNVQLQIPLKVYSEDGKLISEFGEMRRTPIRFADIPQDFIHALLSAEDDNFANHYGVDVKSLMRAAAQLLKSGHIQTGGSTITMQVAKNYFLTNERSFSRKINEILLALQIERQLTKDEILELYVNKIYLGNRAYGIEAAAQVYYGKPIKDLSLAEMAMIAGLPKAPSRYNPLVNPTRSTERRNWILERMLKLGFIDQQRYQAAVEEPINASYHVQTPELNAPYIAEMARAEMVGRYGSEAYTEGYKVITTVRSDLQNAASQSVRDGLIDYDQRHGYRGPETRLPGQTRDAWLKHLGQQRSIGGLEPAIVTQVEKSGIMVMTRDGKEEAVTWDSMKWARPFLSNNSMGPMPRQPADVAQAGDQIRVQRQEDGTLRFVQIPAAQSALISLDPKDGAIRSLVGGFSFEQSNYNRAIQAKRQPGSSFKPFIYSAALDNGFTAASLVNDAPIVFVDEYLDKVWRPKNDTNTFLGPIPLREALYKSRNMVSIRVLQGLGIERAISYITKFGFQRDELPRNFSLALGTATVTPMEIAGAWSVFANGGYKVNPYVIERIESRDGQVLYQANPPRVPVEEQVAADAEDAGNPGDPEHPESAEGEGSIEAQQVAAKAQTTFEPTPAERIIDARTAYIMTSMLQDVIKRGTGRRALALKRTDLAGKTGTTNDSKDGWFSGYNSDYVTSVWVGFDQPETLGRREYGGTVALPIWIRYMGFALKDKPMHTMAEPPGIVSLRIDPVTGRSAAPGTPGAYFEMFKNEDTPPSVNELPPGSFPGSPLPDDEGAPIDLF

Pseudomonas aeruginosa [4] = test: Antibacterial activity against Pseudomonas aeruginosa PAO1 in Mueller-Hinton broth medium by CLSI broth microdilution method; assay type: functional
Summary of the method: (§1)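 MIC by CLSI broth microdilution in standard Mueller Hinton broth. Tested against wild-type P. aeruginosa PAO1 and an isogenic panel lacking one or more siderophore receptors.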

Pseudomonas aeruginosa [5] = test: Antibacterial activity against Pseudomonas aeruginosa PAO1 harboring siderophore receptor piuA, pfeA and pirA mutant in medium containing aztreonam and low-Fe by CLSI broth microdilution method; assay type: functional
Pseudomonas aeruginosa [6] = test: Ratio of MIC for Pseudomonas aeruginosa PAO1 harboring siderophore receptor pirA mutant to MIC for wild type Pseudomonas aeruginosa PAO1 in Mueller-Hinton broth medium by CLSI broth microdilution method; assay type: functional
Summary of the method: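 Receptor-deficient PAO1 strain MIC divided by parent PAO1 MIC. Both MICs were obtained by CLSI broth microdilution in standard Mueller Hinton broth. A shift greater than 4× was taken to indicate that the deleted receptor(s) take part in drug uptake.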

Pseudomonas aeruginosa [7] = test: Ratio of MIC for Pseudomonas aeruginosa PAO1 harboring siderophore receptor fpvA mutant to MIC for wild type Pseudomonas aeruginosa PAO1 in medium containing aztreonam and low-Fe by CLSI broth microdilution method; assay type: functional
Pseudomonas aeruginosa [8] = test: Ratio of MIC for Pseudomonas aeruginosa PAO1 harboring siderophore receptor pfeA mutant to MIC for wild type Pseudomonas aeruginosa PAO1 in medium containing low-Fe by CLSI broth microdilution method; assay type: functional
Summary of the method: (§2)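 Ratio of strain MIC to PAO1 MIC. Both MICs were obtained by CLSI broth microdilution in iron-depleted modified Mueller Hinton broth. A shift greater than 4× versus the parent was read as the deleted receptor(s) taking part in uptake.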

Acinetobacter baumannii = test: Antibacterial activity against Acinetobacter baumannii AB-3167 by CLSI broth microdilution method; assay type: functional
Pseudomonas aeruginosa [9] = test: Ratio of MIC for Pseudomonas aeruginosa PAO1 harboring siderophore receptor fptA mutant to MIC for wild type Pseudomonas aeruginosa PAO1 in medium containing low-Fe by CLSI broth microdilution method; assay type: functional; summary of the method: as §2
Pseudomonas aeruginosa [10] = test: Ratio of MIC for Pseudomonas aeruginosa PAO1 harboring siderophore receptor piuA and fpvA double mutant to MIC for wild type Pseudomonas aeruginosa PAO1 in medium containing low-Fe by CLSI broth microdilution method; assay type: functional
Summary of the method: (§3)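 CLSI broth microdilution MICs in a modified Mueller-Hinton broth depleted of iron to mimic low in vivo iron. Tested against wild-type PAO1 and isogenic siderophore receptor knockout strains. Reported as the knockout-strain MIC divided by the PAO1 MIC in the same iron-depleted medium.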

Pseudomonas aeruginosa [11] = test: Ratio of MIC for Pseudomonas aeruginosa PAO1 harboring siderophore receptor piuA and fptA double mutant to MIC for wild type Pseudomonas aeruginosa PAO1 in medium containing low-Fe by CLSI broth microdilution method; assay type: functional; summary of the method: as §3
Pseudomonas aeruginosa [12] = test: Antibacterial activity against Pseudomonas aeruginosa PAO1 harboring siderophore receptor piuA and fptA double mutant in Mueller-Hinton broth medium by CLSI broth microdilution method; assay type: functional; summary of the method: as §1
Pseudomonas aeruginosa [13] = test: Ratio of MIC for Pseudomonas aeruginosa PAO1 harboring siderophore receptor piuA and pirA double mutant to MIC for wild type Pseudomonas aeruginosa PAO1 in Mueller-Hinton broth medium by CLSI broth microdilution method; assay type: functional
Summary of the method: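 Broth microdilution MIC per CLSI in standard Mueller-Hinton broth, run against wild-type P. aeruginosa PAO1 and isogenic PAO1 strains lacking one or more siderophore receptors. Value is the mutant-strain MIC divided by the PAO1 MIC.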

Pseudomonas aeruginosa [14] = test: Antibacterial activity against Pseudomonas aeruginosa 1091-05 by CLSI broth microdilution method; assay type: functional
Pseudomonas aeruginosa [15] = test: Ratio of MIC for Pseudomonas aeruginosa PAO1 harboring siderophore receptor fptA mutant to MIC for wild type Pseudomonas aeruginosa PAO1 in medium containing aztreonam and low-Fe by CLSI broth microdilution method; assay type: functional
Pseudomonas aeruginosa [16] = test: Ratio of MIC for Pseudomonas aeruginosa PAO1 harboring siderophore receptor piuA, pfeA and pirA mutant in MHB medium to MIC for harboring siderophore receptor piuA, pfeA and pirA mutant in medium containing low-Fe by CLSI broth microdilution method; assay type: functional
Pseudomonas aeruginosa [17] = test: Ratio of MIC for Pseudomonas aeruginosa PAO1 harboring siderophore receptor pirA and pfeA double mutant to MIC for wild type Pseudomonas aeruginosa PAO1 in medium containing low-Fe by CLSI broth microdilution method; assay type: functional; summary of the method: as §2
Pseudomonas aeruginosa [18] = test: Antibacterial activity against Pseudomonas aeruginosa PAO1 harboring siderophore receptor piuA and pirA double mutant in Mueller-Hinton broth medium by CLSI broth microdilution method; assay type: functional; summary of the method: as §1
Pseudomonas aeruginosa [19] = test: Ratio of MIC for Pseudomonas aeruginosa PAO1 harboring siderophore receptor piuA and fptA double mutant to MIC for wild type Pseudomonas aeruginosa PAO1 in medium containing aztreonam and low-Fe by CLSI broth microdilution method; assay type: functional
Pseudomonas aeruginosa [20] = test: Antibacterial activity against Pseudomonas aeruginosa PAO1 harboring siderophore receptor pirA and pfeA double mutant in Mueller-Hinton broth medium by CLSI broth microdilution method; assay type: functional; summary of the method: as §1
Pseudomonas aeruginosa [21] = test: Antibacterial activity against Pseudomonas aeruginosa PAO1 harboring siderophore receptor piuA and fpvA double mutant in medium containing aztreonam and low-Fe by CLSI broth microdilution method; assay type: functional
Pseudomonas aeruginosa [22] = test: Antibacterial activity against Pseudomonas aeruginosa PAO1 harboring siderophore receptor piuA and pirA double mutant in medium containing low-Fe by CLSI broth microdilution method; assay type: functional
Summary of the method: (§4)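 MIC by CLSI broth microdilution in a modified Mueller Hinton broth depleted of iron to mimic the low-iron in vivo environment. Tested against PAO1 and isogenic strains lacking one or more siderophore receptors.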

Escherichia coli = test: Antibacterial activity against Escherichia coli DH5alpha expressing beta-lactamase VIM-2 by CLSI broth microdilution method; assay type: functional; details: DH5[alpha]
Pseudomonas aeruginosa [23] = test: Ratio of MIC for Pseudomonas aeruginosa PAO1 harboring siderophore receptor pfeA mutant to MIC for wild type Pseudomonas aeruginosa PAO1 in medium containing aztreonam and low-Fe by CLSI broth microdilution method; assay type: functional
Pseudomonas aeruginosa [24] = test: Ratio of MIC for Pseudomonas aeruginosa PAO1 harboring siderophore receptor piuA and fpvA double mutant in MHB medium to MIC for Pseudomonas aeruginosa PAO1 harboring siderophore receptor piuA and fpvA double mutant in medium containing low-Fe by CLSI broth microdilution method; assay type: functional
Pseudomonas aeruginosa [25] = test: Antibacterial activity against Pseudomonas aeruginosa PAO1 harboring siderophore receptor piuA mutant in medium containing low-Fe by CLSI broth microdilution method; assay type: functional; summary of the method: as §4
Pseudomonas aeruginosa [26] = test: Antibacterial activity against Pseudomonas aeruginosa PAO1 harboring siderophore receptor fptA mutant in medium containing low-Fe by CLSI broth microdilution method; assay type: functional; summary of the method: as §4
Klebsiella pneumoniae = test: Antibacterial activity against Klebsiella pneumoniae KP-3700 by CLSI broth microdilution method; assay type: functional
Pseudomonas aeruginosa [27] = test: Ratio of MIC for Pseudomonas aeruginosa PAO1 harboring siderophore receptor pirA mutant to MIC for wild type Pseudomonas aeruginosa PAO1 in medium containing aztreonam and low-Fe by CLSI broth microdilution method; assay type: functional

CC(C)(O/N=C(\C(=O)N[C@H]1CON(C2(C(=O)O)C[C@H](N3C(=O)c4cc(O)c(O)cc4C3=O)C(=O)O2)C1=O)c1csc(N)n1)C(=O)O (stereo not given in full)
Ratio (Pseudomonas aeruginosa [1]): 1 | MIC (Pseudomonas aeruginosa [2]): 0.5 mg/L (≈ 0.755 µM) | IC50 [3]: 0.03 µM | MIC (Pseudomonas aeruginosa [4]): 0.5 mg/L (≈ 0.755 µM) | MIC (Pseudomonas aeruginosa [5]): 4 mg/L (≈ 6.04 µM) | Ratio (Pseudomonas aeruginosa [6]): 1 | Ratio (Pseudomonas aeruginosa [7]): 0.5 | Ratio (Pseudomonas aeruginosa [8]): 1 | MIC (Acinetobacter baumannii): 0.06 mg/L (≈ 0.0906 µM) | Ratio (Pseudomonas aeruginosa [9]): >=2 | Ratio (Pseudomonas aeruginosa [10]): >=8 | Ratio (Pseudomonas aeruginosa [11]): >=16 | MIC (Pseudomonas aeruginosa [12]): 8 mg/L (≈ 12.1 µM) | Ratio (Pseudomonas aeruginosa [13]): 32 | MIC (Pseudomonas aeruginosa [14]): 0.5 mg/L (≈ 0.755 µM) | Ratio (Pseudomonas aeruginosa [15]): 1 | Ratio (Pseudomonas aeruginosa [16]): 64 | Ratio (Pseudomonas aeruginosa [17]): 1 | MIC (Pseudomonas aeruginosa [18]): 16 mg/L (≈ 24.1 µM) | Ratio (Pseudomonas aeruginosa [19]): 1 | MIC (Pseudomonas aeruginosa [20]): 0.5 mg/L (≈ 0.755 µM) | MIC (Pseudomonas aeruginosa [21]): 4 mg/L (≈ 6.04 µM) | MIC (Pseudomonas aeruginosa [22]): 0.25 mg/L (≈ 0.377 µM) | MIC (Escherichia coli): 0.015 mg/L (≈ 0.0226 µM) | Ratio (Pseudomonas aeruginosa [23]): 1 | Ratio (Pseudomonas aeruginosa [24]): 64 | MIC (Pseudomonas aeruginosa [25]): 0.125 mg/L (≈ 0.189 µM) | MIC (Pseudomonas aeruginosa [26]): 0.06 mg/L (≈ 0.0906 µM) | MIC (Klebsiella pneumoniae): 0.5 mg/L (≈ 0.755 µM) | Ratio (Pseudomonas aeruginosa [27]): 1
